Results reported in ChEMBL document CHEMBL3272326, “Antitumor septacidin analogues” (J Med Chem, 1977).
pEC50, pIC50: −log10 of the molar value.

Experiments:
[1] = test system: L1210; assay: Inhibition of RNA synthesis in mouse L1210 cells after 3 hrs by [3H]uridine incorporation assay; type: functional; details: L1210, 3 h, read-out: ED50 (the source's name)
Procedure, shortened: (§1)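 Cultured lymphoid leukemia L1210 cells; nucleic acid synthesis inhibition measured by a previously reported procedure, modified by adding 1% Me2SO for solubility.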

[2] = test system: L1210; assay: Inhibition of DNA synthesis in mouse L1210 cells after 3 hrs by [3H]thymidine incorporation assay; type: functional; details: L1210, 3 h, read-out: ED50 (the source's name); procedure, shortened: as §1
[3] = test system: P388 (Mus musculus); assay: Antitumor activity against mouse P388 cells allografted in mouse assessed as optimum dose administered qd from day 1 to 9
[4] = test system: L1210; assay: Cytotoxicity against mouse L1210 cells; type: functional, cell-based; details: read-out: I50
[5] = test system: P388 (Mus musculus); assay: Antitumor activity against mouse P388 cells allografted in mouse assessed as tumor growth inhibition at optimum dose administered qd from day 1 to 9 relative to control
[6] = test system: Calf thymus DNA; assay: Binding affinity to calf thymus helical DNA assessed as change in melting temperature by […] analysis; type: nucleic-acid assay; details: Bos taurus
Procedure, shortened: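 Helix–coil transition temperature shift of isolated helical DNA in solution. Modified procedure: 0.010 M phosphate buffer with 10⁻⁵ M EDTA, pH 7.0, plus 5% Me2SO to solubilize compound.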

[7] = test system: Salmonella typhimurium; assay: Mutagenicity in Salmonella typhimurium TA1538 by Ames test in presence of S9 fraction; type: toxicity, organism-based; details: salmonella enterica subsp. enterica serovar typhimurium
Procedure, shortened: (§2)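 Salmonella plate mutagenicity test; compounds tested at levels up to 1 μmol per plate.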

[8] = test system: Salmonella typhimurium; assay: Mutagenicity in Salmonella typhimurium TA1537 by Ames test; type: toxicity, organism-based; details: salmonella enterica subsp. enterica serovar typhimurium; procedure, shortened: as §2
[9] = test system: Salmonella typhimurium; assay: Mutagenicity in Salmonella typhimurium TA1535 by Ames test in presence of S9 fraction; type: toxicity, organism-based; details: salmonella enterica subsp. enterica serovar typhimurium; procedure, shortened: as §2
[10] = test system: Salmonella typhimurium; assay: Mutagenicity in Salmonella typhimurium TA1538 by Ames test; type: toxicity, organism-based; details: salmonella enterica subsp. enterica serovar typhimurium; procedure, shortened: as §2
[11] = test system: Salmonella typhimurium; assay: Mutagenicity in Salmonella typhimurium TA1536 by Ames test; type: toxicity, organism-based; details: salmonella enterica subsp. enterica serovar typhimurium; procedure, shortened: as §2
[12] = test system: Salmonella typhimurium; assay: Mutagenicity in Salmonella typhimurium TA1535 by Ames test; type: toxicity, organism-based; details: salmonella enterica subsp. enterica serovar typhimurium; procedure, shortened: as §2
[13] = test system: Salmonella typhimurium; assay: Mutagenicity in Salmonella typhimurium TA1536 by Ames test in presence of S9 fraction; type: toxicity, organism-based; details: salmonella enterica subsp. enterica serovar typhimurium; procedure, shortened: as §2
[14] = test system: Salmonella typhimurium; assay: Mutagenicity in Salmonella typhimurium TA1537 by Ames test in presence of S9 fraction; type: toxicity, organism-based; details: salmonella enterica subsp. enterica serovar typhimurium; procedure, shortened: as §2

CCOCCC(=O)NCC(=O)N[C@@H]1[C@@H](O)[C@H](O)[C@@H](Nc2ncnc3[nH]cnc23)O[C@H]1C
pEC50 [1]: < 3.00
pEC50 [2]: < 3.00
Activity [3]: 3.1 mg/kg
pIC50 [4]: < 3.30
T/C [5]: < 125%

CCCCCCCCCCCC(=O)NCC(=O)N[C@@H]1[C@@H](O)[C@H](O)[C@@H](Nc2ncnc3[nH]cnc23)O[C@H]1C
pEC50 [1]: 4.74
pEC50 [2]: 4.54
Activity [3]: 1 mg/kg
pIC50 [4]: < 5.00
T/C [5]: 137%

CCCCCCCCCCCCCCCCC(NC(C)=O)C(=O)N[C@@H]1[C@@H](O)[C@H](O)[C@@H](Nc2ncnc3[nH]cnc23)O[C@H]1C (stereo partly specified)
pEC50 [1]: < 3.00
pEC50 [2]: < 3.00

CC(C)CCCCCCCCCCCCC(=O)NCC(=O)N[C@@H]1[C@@H](O)[C@H](O)[C@@H](Nc2ncnc3[nH]cnc23)O[C@H]1C
pEC50 [1]: 5.96
pEC50 [2]: 5.74
Activity [3]: 1 mg/kg
pIC50 [4]: < 4.70
T/C [5]: 160%
ΔTm [6]: 0.6 °C

COc1cccc2c1C(=O)c1c(O)c3c(c(O)c1C2=O)C[C@@](O)(C(=O)CO)C[C@@H]3O[C@H]1C[C@H](N)[C@H](O)[C@H](C)O1 [DOXORUBICIN]
pEC50 [1]: 6.17
pEC50 [2]: 5.82
Activity [3]: 1 mg/kg
pIC50 [4]: 7.49
T/C [5]: 193%
ΔTm [6]: 13.6 °C

CCCCCCCCCCCCCCCC(=O)NCC(=O)N[C@@H]1[C@@H](O)[C@H](O)[C@@H](Nc2ncnc3[nH]cnc23)O[C@H]1CO
pEC50 [1]: 5.80
pEC50 [2]: 5.60
Activity [3]: 0.5 mg/kg
pIC50 [4]: < 4.00
T/C [5]: 136%
ΔTm [6]: 3.6 °C

CCCCCCCCCCCC(=O)NCC(=O)N[C@@H]1[C@@H](O)[C@H](O)[C@@H](Nc2ncnc3[nH]cnc23)O[C@H]1CO
Activity [7]: Non-toxic
Activity [8]: Non-toxic
Activity [9]: Non-toxic
pEC50 [1]: 5.26
pEC50 [2]: 4.70
Activity [3]: 1 mg/kg
pIC50 [4]: 5.52
Activity [10]: Non-toxic
T/C [5]: 133%
Activity [11]: Non-toxic
ΔTm [6]: 0.5 °C
Activity [12]: Non-toxic
Activity [13]: Non-toxic
Activity [14]: Non-toxic

CCOCCC(=O)NCC(=O)N[C@@H]1[C@@H](O)[C@H](O)[C@@H](Nc2ncnc3[nH]cnc23)O[C@H]1CO
pEC50 [1]: < 3.00
pEC50 [2]: < 3.00
Activity [3]: 3.1 mg/kg
pIC50 [4]: < 3.30
T/C [5]: < 125%
ΔTm [6]: 0.4 °C

CCCCCC(=O)NCC(=O)N[C@@H]1[C@@H](O)[C@H](O)[C@@H](Nc2ncnc3[nH]cnc23)O[C@H]1C
Activity [7]: Non-toxic
Activity [8]: Non-toxic
Activity [9]: Non-toxic
pEC50 [1]: < 3.00
pEC50 [2]: < 3.00
Activity [3]: 0.5 mg/kg
pIC50 [4]: 3.60
Activity [10]: Non-toxic
T/C [5]: < 125%
Activity [11]: Non-toxic
Activity [12]: Non-toxic
Activity [13]: Non-toxic
Activity [14]: Non-toxic

CC(C)CCCCCCCCCCCCC(=O)NCC(=O)N[C@@H]1[C@@H](O)[C@H](O)[C@@H](Nc2ncnc3[nH]cnc23)O[C@H]1CO
Activity [7]: Non-toxic
Activity [8]: Non-toxic
Activity [9]: Non-toxic
pEC50 [1]: 6.16
pEC50 [2]: 5.80
Activity [3]: 0.5 mg/kg
pIC50 [4]: < 5.00
Activity [10]: Non-toxic
T/C [5]: 149%
Activity [11]: Non-toxic
ΔTm [6]: 1.7 °C
Activity [12]: Non-toxic
Activity [13]: Non-toxic
Activity [14]: Non-toxic

CC(C)CCCCCCCCCCCCC(=O)N[C@@H]1[C@@H](O)[C@H](O)[C@@H](Nc2ncnc3[nH]cnc23)O[C@H]1C
Activity [7]: Non-toxic
Activity [8]: Non-toxic
Activity [9]: Non-toxic
pEC50 [1]: < 3.00
pEC50 [2]: < 3.00
Activity [3]: 0.5 mg/kg
pIC50 [4]: < 4.00
Activity [10]: Non-toxic
T/C [5]: < 125%
Activity [11]: Non-toxic
ΔTm [6]: 0.5 °C
Activity [12]: Non-toxic
Activity [13]: Non-toxic
Activity [14]: Non-toxic

CC(C)CCCCCCCCCCCCC(=O)NCC(=O)N[C@@H]1[C@@H](O)[C@H](O)[C@@H](Nc2ncnc3[nH]cnc23)O[C@H]1C(O)CO (stereo partly specified)
pEC50 [1]: 6.00
pEC50 [2]: 6.40
Activity [3]: 0.5 mg/kg
pIC50 [4]: < 5.30
T/C [5]: 154%
